Test results taken from ChEMBL document CHEMBL1133549, “N4-(omega-Aminoalkyl)-1-[(omega-aminoalkyl)amino]-4- acridinecarboxamides: novel, potent, cytotoxic, and DNA-binding agents” (J Med Chem, 2000).

Experiments:
Nucleic Acid [1] = test: Binding affinity against CT-DNA from calf thymus DNA; type: nucleic-acid assay; conditions: Bos taurus
Method in brief: (§1)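 Ethidium displacement measured fluorometrically at 20 °C (excitation 546 nm, emission 595 nm). Buffer was 10 mM Na2HPO4, 10 mM NaH2PO4, 1 mM EDTA, pH 7.0, with 1.26 µM ethidium bromide and 1 µM of CT-DNA, [poly(dA-dT)]2 or [poly(dG-dC)]2. Drug was added serially from a ~5 mM DMSO stock. C50 (50% loss of bound-ethidium fluorescence) is the mean of three determinations. Kapp = 1.26/C50 × 10^7.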

Nucleic Acid [2] = test: Binding affinity against GC from [poly(dG-dC)]2.; type: nucleic-acid assay; method in brief: as §1
Nucleic Acid [3] = test: Tested for binding affinity against AT from [poly(dA-dT)]2.; type: nucleic-acid assay; method in brief: as §1
HT-29 = test: The compound was tested for cytotoxic activity against HT-29 cell line(human colon adeno carcinoma); type: functional, cell-based
Method in brief: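 HT29 colon adenocarcinoma cells at 2.5×10^4 cells/mL received drug under protracted exposure for 144 h. Assays were run in triplicate.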

CH1 [4] = test: The compound was tested for cytotoxic activity against CH1 cell line(human ovarian carcinoma ); type: functional, cell-based
Method in brief: (§2)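 Human ovarian carcinoma cells (100–5000) were plated and allowed to adhere overnight. Drug was diluted from DMSO stock into aqueous solution at pH 7.0 and applied continuously for 96 h at 37 °C. Growth was read by SRB protein staining. IC50 is 50% growth inhibition versus drug-free controls, from a representative experiment with 4 replicate wells per concentration and 8 control wells.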

SK-OV-3 = test: The compound was tested for cytotoxic activity against SKOV-3 cell line(human ovarian carcinoma ); type: functional, cell-based; method in brief: as §2
A2780cisR [5] = test: The compound was tested for cytotoxic activity against A2780cisR cell line(human ovarian carcinoma ); type: functional, cell-based; method in brief: as §2
[6] = (§3) The compound was tested for cytotoxic activity against CH1/Cs cell line(human ovarian carcinoma); type: functional, cell-based; method in brief: as §2
A2780 [7] = test: The compound was tested for cytotoxic activity against A2780 cell line(human ovarian carcinoma ); type: functional, cell-based; method in brief: as §2
CH1 [8] = test: as §3; type: functional, cell-based; method in brief: as §2
A2780 [9] = test: The compound was tested for cytotoxic activity against A2780/Cs cell line(human ovarian carcinoma; type: functional, cell-based; method in brief: as §2
A2780cisR [10] = test: The compound was tested for cytotoxic activity against A2780cisR cell line(human ovarian carcinoma); type: functional, cell-based; method in brief: as §2
A2780cisR [11] = test: The compound was tested for cytotoxic activity against A2780cisR cell line(human ovarian carcinoma; type: functional, cell-based; method in brief: as §2

| Compound | K app (Nucleic Acid [1]) | K app (Nucleic Acid [2]) | K app (Nucleic Acid [3]) | IC50 (HT-29) | IC50 (CH1 [4]) | IC50 (SK-OV-3) | IC50 (A2780cisR [5]) | IC50 [6] | IC50 (A2780 [7]) | IC50 (A2780cisR [5]; Homo sapiens, A2780cisR) | IC50 (CH1 [8]) | IC50 (A2780 [9]) | IC50 (A2780cisR [10]) | IC50 (A2780cisR [5]; a2780cisr) | IC50 (A2780cisR [11]) |
| --- | --- | --- | --- | --- | --- | --- | --- | --- | --- | --- | --- | --- | --- | --- | --- |
| CN(C)CCNC(=O)c1ccc(NCCN(C)C)c2cc3cc(N)ccc3nc12 [listing 1 of 3 here] | 1.4e+09 M⁻¹ | 4.1e+08 M⁻¹ | 2.8e+08 M⁻¹ | – | – | – | – | – | – | – | – | – | – | – | – |
| CN(C)CCNC(=O)c1ccc(Cl)c2cc3ccccc3nc12 | – | – | – | 790 nM | 1750 nM | 3300 nM | 2040 nM | 1900 nM | 2050 nM | – | – | – | – | – | – |
| COc1cccc2c1C(=O)c1c(O)c3c(c(O)c1C2=O)C[C@@](O)(C(=O)CO)C[C@@H]3O[C@H]1C[C@H](N)[C@H](O)[C@H](C)O1 [DOXORUBICIN] | – | – | – | – | – | – | – | – | – | 17 nM | 450 nM | – | – | – | – |
| CN(C)CCNC(=O)c1ccc(NCCN(C)C)c2cc3ccccc3nc12 | 1.5e+09 M⁻¹ | 2.3e+08 M⁻¹ | 2.8e+07 M⁻¹ | 7 nM | 7 nM | 110 nM | – | 5 nM | 4.3 nM | – | – | 7 nM | – | – | – |
| CN(C)CCNC(=O)c1ccc(NCCNCCO)c2cc3ccccc3nc12 | 9.9e+07 M⁻¹ | 3e+08 M⁻¹ | 4.5e+07 M⁻¹ | 100 nM | 52 nM | 240 nM | 91 nM | 46 nM | 85 nM | – | – | – | – | – | – |
| COc1ccc2nc3c(C(=O)NCCN(C)C)ccc(NCCN(C)C)c3cc2c1 | 1.9e+07 M⁻¹ | 5.9e+07 M⁻¹ | 1.4e+07 M⁻¹ | 560 nM | 50 nM | 60 nM | – | 44 nM | 96 nM | – | – | – | 125 nM | – | – |
| O=C(NCCN1CCOCC1)c1ccc(NCCN2CCOCC2)c2cc3ccccc3nc12 | 4.4e+06 M⁻¹ | 3e+06 M⁻¹ | 5e+06 M⁻¹ | 2700 nM | 1850 nM | 3200 nM | 2500 nM | 2150 nM | 2300 nM | – | – | – | – | – | – |
| CN(C)CCCNC(=O)c1ccc(NCCCN(C)C)c2cc3ccccc3nc12 [listing 1 of 2 here] | – | – | – | 710 nM | 860 nM | 660 nM | – | 530 nM | 1950 nM | – | – | 1250 nM | – | – | – |
| CN(C)CCNC(=O)c1cccc2cc3ccccc3nc12 | 1.1e+06 M⁻¹ | 1e+06 M⁻¹ | 1.4e+06 M⁻¹ | 990 nM | 480 nM | 980 nM | 570 nM | 530 nM | 510 nM | – | – | – | – | – | – |
| CN(C)CCNC(=O)c1ccc(NCCN(C)C)c2cc3cc(O)ccc3nc12 | 2.9e+08 M⁻¹ | 1e+08 M⁻¹ | 3.1e+07 M⁻¹ | 850 nM | 150 nM | 900 nM | 190 nM | 200 nM | 110 nM | – | – | – | – | – | – |
| CN(C)CCNC(=O)c1ccc(NCCN(C)C)c2c(=O)c3ccccc3[nH]c12 | 3.7e+07 M⁻¹ | – | – | 94 nM | 20 nM | 400 nM | – | – | 15 nM | – | – | – | – | – | – |
| CISPLATIN | – | – | – | – | – | – | – | – | – | – | – | – | – | 3400 nM | – |
| CN(C)CCNC(=O)c1ccc(NCCN(C)C)c2cc3cc(N)ccc3nc12 [listing 2 of 3 here] | – | – | – | 700 nM | 89 nM | 155 nM | 365 nM | – | 320 nM | – | 100 nM | – | – | – | – |
| NCCNC(=O)c1ccc(NCCN)c2cc3ccccc3nc12 | 8.5e+07 M⁻¹ | 5.6e+07 M⁻¹ | 2.2e+07 M⁻¹ | 6940 nM | 1200 nM | 12000 nM | 3150 nM | 1550 nM | 12000 nM | – | – | – | – | – | – |
| CN(C)CCCNC(=O)c1ccc(NCCCN(C)C)c2cc3ccccc3nc12 [listing 2 of 2 here] | – | – | – | 710 nM | 860 nM | 660 nM | – | – | 1950 nM | 1250 nM | 530 nM | – | – | – | – |
| O=C(NCCN1CCCCC1)c1ccc(NCCN2CCCCC2)c2cc3ccccc3nc12 | 3.4e+07 M⁻¹ | 6.3e+07 M⁻¹ | 2.7e+07 M⁻¹ | 440 nM | 135 nM | 140 nM | 120 nM | 110 nM | 100 nM | – | – | – | – | – | – |
| CN(C)CCNC(=O)c1ccc(NCCN(C)C)c2cc3cc(N)ccc3nc12 [listing 3 of 3 here] | – | – | – | 700 nM | 89 nM | 155 nM | – | – | 320 nM | 365 nM | 100 nM | – | – | – | – |
| CCN(CC)CCNC(=O)c1ccc(NCCN(CC)CC)c2cc3ccccc3nc12 | 1.5e+08 M⁻¹ | 9.1e+07 M⁻¹ | 1.7e+07 M⁻¹ | 580 nM | 185 nM | 500 nM | – | 375 nM | 415 nM | – | – | – | – | – | 475 nM |
